Several values for one entry are separate records, joined by “and”; a condition that tells them apart may be missing. Identical values can stand only once. Each block holds one compound with its values, some of them ahead of it.
What was measured:
Nrf2 [1] = assay: ARE-luciferase reporter assay in HepG2-ARE cells; format: cell-based; conditions: 24 h, 0–25 μM, (−) = concentration range tested did not quadruple Nrf2 activation
AhR [2] = assay: AhR-luciferase; format: cell-based, mouse; conditions: for AhR activation CQ (concentration of quadrupling): H1L6.1c3 cells, luciferase fold vs DMSO normalized to viability
HepG2-ARE cells = assay: MTT cell viability assay in HepG2-ARE cells; format: cell-based; conditions: read-out: Nrf2 activation IC50 (cell viability reduced by half)
H1L6.1c3 cells = assay: MTT cell viability assay in H1L6.1c3 cells; conditions: for IC50: Mus musculus, read-out: AhR activation IC50 (cell viability reduced by half)
HT-29 monolayers = assay: In vitro permeability assay of FITC-dextran through HT-29 monolayers; format: cell-based, human; conditions: HT-29 transwell, GarD 6.25 or 12.5 μM pretreatment 6 h, 100 μM tBHP 16 h
Summary of the method: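 HT-29 cells seeded at 1.5 × 10^5 cells/cm2 on transwell inserts and differentiated; only monolayers with TEER above 200 […] were used. Test compound was added apically for 6 h, then 100 μM tBHP for 16 h. Apical 4 kDa FITC-dextran (0.5 mg mL−1 in HBSS/HEPES), HBSS basolateral. Basolateral samples at 0.5–4 h read at 485/530 nm; % of control.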

[3] = system: ZO-2, ZO-3, claudin-1 and claudin-4; assay: Other TJ proteins, immunoblot in HT-29 cells; format: cell-based, human; conditions: HT-29, GarD 0–25 μM, data not shown
ZO-1 [4] = assay: ZO-1 immunofluorescence microscopy in HT-29 cells; format: cell-based, human
AhR [5] = assay: AhR nuclear translocation, immunoblot of nuclear proteins in HT-29 cells; format: cell-based, human; conditions: HT-29, 1 h; GarD 12.5 μM, FICZ 0.5 μM
Summary of the method: (§1)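 HT-29 cells exposed to test compound at 12.5 μM, with tBHQ 50 μM or FICZ 0.5 μM as reference activators, over a 6-h time course. Cytosolic and nuclear fractions were collected at set time points, quantified by BCA, and resolved by SDS-PAGE. Blots were probed for AhR or Nrf2, with densities normalised to β-actin or lamin A/C. At least three independent experiments; mean ± SD.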

ZO-1 [6] = assay: ZO-1 tight junction protein level, immunoblot in HT-29 cells; format: cell-based, human; conditions: HT-29, GarD 0–25 μM, 24 h
Nrf2 [7] = assay: Nrf2 nuclear translocation, immunoblot of nuclear proteins in HT-29 cells; format: cell-based, human; conditions: HT-29, 1 h; GarD 12.5 μM, tBHQ 50 μM
Summary of the method: as §1

HT-29 cells [8] = assay: tBHP-induced ROS production; format: cell-based, human
heme oxygenase-1 (HO-1) = assay: HO-1 protein level, immunoblot of HT-29 whole cell lysates; format: cell-based, human; conditions: GarD 0–25 μM, 24 h
Summary of the method: (§2)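 HT-29 cells treated for 24 h with test compound, tBHQ 50 μM or FICZ 0.5 μM as references. Densities were normalised to β-actin. Mean ± SD of triplicate experiments; one-way ANOVA with Tukey test, P ≤ 0.05.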

occludin [9] = assay: Occludin tight junction protein level, immunoblot in HT-29 cells; format: cell-based, human; conditions: HT-29, GarD 0–25 μM, 24 h
HT-29 cells [10] = assay: Total intracellular ROS; format: cell-based, human; conditions: HT-29, 12 h; GarD 25 μM, tBHP 25 μM (positive control)
Nrf2 [11] = assay: Total Nrf2 protein level, immunoblot of HT-29 whole cell lysates; format: cell-based, human; conditions: GarD 0–25 μM, 24 h
Summary of the method: as §2

Cyp1a1 = Cyp1a1 protein level, immunoblot of HT-29 cell lysates; format: cell-based, human; conditions: HT-29, 24 h; GarD 12.5 μM, FICZ 500 nM
Summary of the method: as §2

AhR [12] = assay: AhR protein level, immunoblot of HT-29 cell lysates; format: cell-based, human; conditions: HT-29, 24 h; GarD 12.5 μM, FICZ 500 nM
Summary of the method: as §2

Nrf2 [13] = conditions: HT-29 cells, 10 μM; cited from earlier work
occludin [14] = assay: tBHP oxidative stress-induced TJ disruption, occludin immunoblot in HT-29 cells; format: cell-based, human; conditions: HT-29, tBHP 50 μM, 16 h
claudin-1 = assay: tBHP oxidative stress-induced TJ disruption, claudin-1 immunoblot in HT-29 cells; format: cell-based, human; conditions: HT-29, tBHP 50 μM, 16 h
ZO-1 [15] = assay: tBHP oxidative stress-induced TJ disruption, ZO-1 immunoblot in HT-29 cells; format: cell-based, human; conditions: HT-29, tBHP 50 μM, 16 h

Compound: CC(C)=CCc1c(O)c(CC=C(C)C)c2oc3c(O)cccc3c(=O)c2c1O [Compound 1, 8-desoxygartanin]
Nrf2 activation CQ (concentration of quadrupling) (Nrf2 [1]): 22.19 ± 1.24 µM | AhR activation CQ (concentration of quadrupling) (AhR [2]; 24 h): 0.162 ± 0.001 µM

IC50 (HepG2-ARE cells): 63.6 ± 1.94 µM
Compound: CC(C)=CCc1c(O)c(CC=C(C)C)c2oc3c(O)ccc(O)c3c(=O)c2c1O [Compound 2, gartanin]
Nrf2 activation CQ (concentration of quadrupling) (Nrf2 [1]): 9.4 µM and 9.43 ± 1.90 µM | IC50 (H1L6.1c3 cells): 36.5 ± 0.71 µM

Compound: COc1c(O)cc2oc3cc(O)c(CC=C(C)C)c(O)c3c(=O)c2c1CC=C(C)C [Compound 3, α-mangostin]
Nrf2 activation CQ (concentration of quadrupling) (Nrf2 [1]): 16.25 ± 0.46 µM

Compound: COc1cc2oc3cc(O)c(OC)c(CC=C(C)C)c3c(=O)c2c(O)c1CC=C(C)C [Compound 5, β-mangostin]
CQ value relative to the rest of the compounds (AhR [2]; AhR activation, H1L6 cells): 10–36 times higher | AhR activation CQ (concentration of quadrupling) (AhR [2]; 24 h): 5.125 ± 0.006 µM

IC50 (HepG2-ARE cells): 38.5 ± 7.27 µM
Compound: COc1c(O)cc2oc3cc(O)c(CC=C(C)C)c(O)c3c(=O)c2c1CCC(C)(C)O [Compound 6, garcinone D]
Nrf2 activation CQ (concentration of quadrupling) (Nrf2 [1]): 8.0 µM and 8.08 ± 0.07 µM | AhR activation CQ (concentration of quadrupling) (AhR [2]; 24 h): 0.142 µM and 0.142 ± 0.008 µM | tBHP induced leakage of FITC-dextran (HT-29 monolayers): dose-dependently inhibited | inducing effect on other TJ proteins (ZO-2, ZO-3, claudin-1, claudin-4) [3]: no inducing effect | ZO-1 intensity lost to tBHP treatment rescued (ZO-1 [4]; HT-29, 2-h pre-treatment GarD 12.5 μM, co-incubation with tBHP 16 h): 45% | nuclear AhR accumulation (peak) (AhR [5]): 3.8 fold increase vs control | increase in ZO-1 protein relative to untreated controls (ZO-1 [6]): 34–83% | nuclear Nrf2 level (Nrf2 [7]): 1.9 fold greater than the control | suppression of tBHP-induced ROS production vs tBHP (HT-29 cells [8]; HT-29, GarD pretreatment (0–25 μM, 6 h), dose-dependent): 25 to 68% | increase in HO-1 protein vs control (heme oxygenase-1 (HO-1)): 37% | increase in occludin protein relative to untreated controls (occludin [9]): 22–91% | ROS level (DCF fluorescence) relative to untreated control (HT-29 cells [10]): 2 fold | AhR activation IC50 (cell viability reduced by half) (H1L6.1c3 cells; H1L6 cells, MTT, max 100 μM, (−) = did not exhibit >50% cell toxicity at the concentration range tested): without exhibiting >50% H1L6 cell toxicity | IC50 (H1L6.1c3 cells): > 100 µM | increase in total Nrf2 protein vs control (Nrf2 [11]): 40%

Compound: CC(C)=CCc1c(O)cc2oc3cc(O)c(O)c(CC=C(C)C)c3c(=O)c2c1O [Compound 7, γ-mangostin]
Nrf2 activation CQ (concentration of quadrupling) (Nrf2 [1]): 14.93 ± 0.10 µM

increase in Cyp1a1 protein (Cyp1a1): 3.5 fold
Compound: O=Cc1c2[nH]c3ccccc3c2cc2[nH]c3ccccc3c12 [FICZ, 6-formylindolo[3,2-b] carbazole, reference compound]
increase of luminescence signal (AhR [2]; FICZ 500 nM, 24 h, H1L6 cells): 43 fold of control | nuclear AhR accumulation (peak) (AhR [5]): 4.6 fold increase vs control | increase in AhR protein (AhR [12]): 2.8 fold

Compound: C[S+]([O-])CCCCN=C=S (stereo not shown) [sulforaphane]
induction of Nrf2 relative to the control (Nrf2 [13]): 200%

Compound: CC(C)(C)OO [tBHP, tert-butyl hydroperoxide, reference compound]
reduction in occludin compared to untreated controls (occludin [14]): 28% | ZO-1 fluorescence intensity (ZO-1 [4]; HT-29, tBHP 50 μM, 16 h): 45 % of the control | increase in total ROS levels relative to controls (HT-29 cells [8]; HT-29, 2 mM tBHP, 4 h): 2 fold | reduction in claudin-1 compared to untreated controls (claudin-1): 48% | ROS level (DCF fluorescence) relative to untreated control (HT-29 cells [10]): 4 fold | reduction in ZO-1 compared to untreated controls (ZO-1 [15]): 68%

Compound: CC(C)(C)c1cc(O)ccc1O [tBHQ, tert-butyl hydroquinone, reference compound]
nuclear Nrf2 level (Nrf2 [7]): Nuclear translocation of Nrf2 was also demonstrated

Reference: article PMC8647718 (Free radical biology & medicine, 2020)
